DENV2 CPE rescue = protects cells from dengue virus 2 cytopathic effect; DENV2-infected cells, cytopathic effect rescue, plate reader; CPE inhibition, % at 9.99 µM; hit rate 1.7% among 350,000; AID 651640; in the data active = CPE inhibition above about 20%, passing the limit was not always enough; inconclusive = no clear call, values can overlap the other calls; tested in BHK-21 cells;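 note: 0% = median of neutral control wells and 100% = median of positive control wells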
CAL PDZ FP-1 = blocks peptide binding to human CAL PDZ domain. Q9HD26. purified CAL PDZ, TMR-peptide fluorescence polarization, 1 h. inhibition, % at 20 µM. hit rate 0.02% among 330,000;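 active = highest replicate inhibition of at least 40%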;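 note: plate controls were DMSO neutral control wells for no effect and unlabeled competitor peptide control wells for full effect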
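Material: tagged CAL PDZ protein CerCALP, purified; buffer or medium: sodium phosphate/NaCl buffer pH 7.4 with TCEP, IgG, Thesit; also added: fluorescent TMR peptide probe; schedule: 1 h incubation at room temperature before polarization reading; technique: fluorescence polarization from S- and P-plane intensities, G-factor corrected; control set: unlabelled peptide and DMSO controls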
CAL PDZ FP-2 = CAL PDZ (human) peptide binding inhibition. Q9HD26. purified CAL PDZ, TMR-peptide fluorescence polarization, 1 h. inhibition, % at 24.9 µM. hit rate 0.92% among 300,000. AID 602252;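 active = mean inhibition of at least 30% with at least half of replicates also reaching 30%; inconclusive = no clear call, values can overlap the other calls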;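 note: 0% = DMSO neutral control and 100% = excess unlabeled competitor peptide PRC23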
S100A4 MyoIIA = S100A4-myosin IIA interaction inhibition | hit rate 0.14% among 360,000 | S100A4/TAMRA-MyoIIA peptide fluorescence polarization | AID 652163 | P26447 | inhibition, % at 10.7 µM;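 active = mean inhibition of at least 70% across replicates, with every replicate also reaching that level; inconclusive = mean inhibition reaches 70% but some replicates fall short; inactive = mean inhibition below 70%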
Target sequence (P26447 whole entry, looked up): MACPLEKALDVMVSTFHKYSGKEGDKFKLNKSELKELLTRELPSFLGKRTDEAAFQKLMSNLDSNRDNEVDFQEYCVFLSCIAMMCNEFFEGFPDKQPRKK
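System – human S100A4 monomer protein, biochemical binding assay · Buffer or medium – Calcium-containing HEPES buffer, pH 7.2 · Timing – 5 min between mix addition and reading · Also added – TAMRA-labelled myosin IIA heavy-chain peptide probe, 5 nM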
SIRT5 inh = sirtuin-5 (human) deacylase inhibition; Purified SirT5, succinyl-peptide AMC, trypsin-coupled fluorescence; inhibition, % at 15 µM; hit rate 1.1% among 330,000; AID 652115; in the data active = inhibition above about 15%; inconclusive = no clear call, values can overlap the other calls
Target sequence (Q9NXA8 whole entry, looked up): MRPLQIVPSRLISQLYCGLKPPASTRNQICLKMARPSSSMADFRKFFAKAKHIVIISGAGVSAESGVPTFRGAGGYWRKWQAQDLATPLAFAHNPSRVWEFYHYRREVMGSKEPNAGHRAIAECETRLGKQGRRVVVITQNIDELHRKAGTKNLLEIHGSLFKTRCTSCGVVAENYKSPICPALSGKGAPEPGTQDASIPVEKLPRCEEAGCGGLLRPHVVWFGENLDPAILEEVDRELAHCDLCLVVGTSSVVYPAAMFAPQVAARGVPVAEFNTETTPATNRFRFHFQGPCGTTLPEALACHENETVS
ERAP1 inh = ERAP1 (human) enzyme inhibition | recombinant ERAP1, Leu-AMC fluorescence, 60 min | hit rate 0.15% among 340,000 | Q9NZ08 | inhibition, % at 10.7 µM;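 active = mean replicate inhibition of at least 30%, or all replicates individually reaching that 30% level; inactive = mean below 30% and not every replicate reaching it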;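 note: 0% = neutral control wells and 100% = L-leucinethiol positive control wells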
* marks the source's active call; other numbers are inactive results; u = inconclusive; x = no result shown. Sampled rows, rich in hits. Any-hit rate of the full collection: about 2.9%.

SMILES	DENV2 CPE rescue	CAL PDZ FP-1	CAL PDZ FP-2	S100A4 MyoIIA	SIRT5 inh	ERAP1 inh
COc1ccc(S(=O)(=O)N(C)C[C@H]2OCCCC[C@H](C)Oc3ccc(NS(=O)(=O)c4ccc(C)cc4)cc3C(=O)N([C@H](C)CO)C[C@@H]2C)cc1	-6	x	x	-45	23*	2
COC/C=C/C1=CC2=CC(=O)C(C)(OC(=O)c3cnc4ccccc4n3)C(=O)C2=CN1C(CO)CO (centres undefined)	31*	-1	-2	-4	x	-3
c1cc[n+](CCC[n+]2ccccc2)cc1	-5	0	-7	0	-3	110*
COc1ccccc1S(=O)(=O)N1CC[C@@H]2[C@H](CO)Nc3ccc(-c4ccc(F)cc4)cc3[C@@H]21	-22	x	x	15	4	-1
CC(=O)n1cc(/C=N/NC(=O)c2ccccc2Cl)c2ccccc21	x	-1	68*	x	x	x
O=C(NNc1ccccc1C(F)(F)F)c1sccc1Br	0	-1	-6	37	20*	x
CCN1[C@@H]2Cn3c(ccc(/C=C/c4ccccc4)c3=O)[C@H]1[C@@H](C(=O)NC1Cc3ccccc3C1)[C@@H]2CO	32*	x	x	-6	-77	-5
CC(=O)Nc1ccc(N/C=C2/CCCC2=O)cc1	-6	0	x	4	0	x
CN1C(=O)c2cc(NC(=O)c3ccccc3)ccc2OC[C@H]2O[C@H](CC(=O)NC3CCCC3)CC[C@@H]21	2	x	x	-7	-2	-1
CCCC#Cc1cnc2c(c1)C(=O)N([C@@H](C)CO)C[C@@H](C)[C@@H](CN(C)C(=O)Nc1cccc(F)c1)O2	12	x	x	-106	4	2
CCCC(=O)Nc1ccc2c(c1)C(=O)N(C)C[C@H](OC)[C@@H](C)CN(Cc1ccccc1)[C@H](C)CO2	5	x	x	0	-1	-6
COc1ccc(S(=O)(=O)N2CC3(CN(C(=O)CN(C)C)[C@H](CO)c4c3c3ccc(OC)cc3n4C)C2)cc1	102*	x	x	2	5	2
C[C@@H]1CCCCO[C@H](CN(C)Cc2ccc(C(F)(F)F)cc2)[C@H](C)CN([C@@H](C)CO)C(=O)c2cc(NC(=O)CCC(F)(F)F)ccc2O1	-3	x	x	-22	5	-1
CC(C)CCOc1ccc(C(=O)N2CCCC2C(=O)O)cc1 (centres undefined)	3	0	-1	-1	17*	2
COc1ccccc1C#Cc1ccc([C@@H]2[C@@H](CO)N3CCCCN(C(=O)C4CCCC4)C[C@H]23)cc1	-4	x	x	-4	14	1
O=C(CCc1ccccc1Cl)NC1CCCN(c2ccc(C(F)(F)F)cn2)C1 (centres undefined)	-7	-3	-5	179*	0	-1
COc1cccc(NC(=O)C[C@@H]2CC[C@@H]3[C@H](COc4ccc(NC(=O)c5ccccc5F)cc4C(=O)N3C)O2)c1	-12	x	x	-3	0	-4
C[C@H]1CN([C@@H](C)CO)C(=O)c2cc(NC(=O)CCC(F)(F)F)ccc2O[C@H]1CN(C)CC1CCCCC1	-6	x	x	-6	4	3
C[C@H]1CN([C@@H](C)CO)C(=O)c2cc(C#CC3CC3)cnc2O[C@@H]1CN(C)C	69*	x	x	-8	-3	0
CC(=O)Nc1cccc(-c2ccnc3c2CC(C(=O)NCc2ccc(F)c(F)c2)O3)c1 (centres undefined)	-7	x	x	1	15*	-2
CC(=O)N(C)C[C@H]1Oc2cc(-c3ccccc3)ccc2S(=O)(=O)N([C@@H](C)CO)C[C@@H]1C	33*	x	x	-7	-5	0
CCC(=O)N1CC2(C1)[C@H](c1ccc(-c3cccc(F)c3)cc1)[C@@H](CO)N2CC1CC1	3	x	x	-7	-2	1
C[C@@H]1CCCCO[C@H](CN(C)Cc2ccc(C(=O)O)cc2)[C@H](C)CN([C@H](C)CO)C(=O)c2cc(NS(=O)(=O)c3cccs3)ccc2O1	-1	x	x	6	21*	-1
O=C(NCC[C@@H]1CC[C@H](NC(=O)c2cnccn2)[C@H](CO)O1)Nc1ccc(F)cc1	-9	x	x	-10	12	2
CC(=O)c1ccc(OCc2cc(C(=O)N3CC4C[C@@H]5CC3C[C@H](C4)C5)no2)cc1	-8	-1	70*	1	-1	1
SMILES	DENV2 CPE rescue	CAL PDZ FP-1	CAL PDZ FP-2	S100A4 MyoIIA	SIRT5 inh	ERAP1 inh
Cc1ccc(S(=O)(=O)N(C)C[C@H]2Oc3ccc(NC(=O)Nc4cccc5ccccc45)cc3CC(=O)N([C@@H](C)CO)C[C@H]2C)cc1	-2	x	x	-18	19*	1
O=C(C[C@@H]1C=C[C@H](NS(=O)(=O)c2ccc(F)cc2)[C@@H](CO)O1)NCCN1CCCCC1	5	x	x	1	-3	-2
CC(C)C(=O)Nc1ccc2c(c1)C(=O)N(C)[C@@H]1CC[C@@H](CC(=O)NCC3CC3)O[C@H]1CO2	-1	x	x	18	2	2
COc1ccc(C#Cc2ccc([C@@H]3[C@H]4CN(S(=O)(=O)c5ccccc5)CCCCN4[C@H]3CO)cc2)cc1	17	x	x	11	8	2
C[C@H](O)C#Cc1cnc2c(c1)C(=O)N([C@@H](C)CO)C[C@H](C)[C@@H](CN(C)CC1CCCC1)O2	-7	x	x	1	5	-8
CCC(=O)Nc1ccc2c(c1)C(=O)N(C)C[C@@H](OC)[C@H](C)CN(Cc1cccc(F)c1)[C@H](C)CO2	3	x	x	5	-2	0
O=C(C[C@H]1CC[C@@H](NC(=O)C2CC2)[C@H](CO)O1)NCc1ccncc1	0	x	x	9	1	0
COc1ccc(NC(=O)Nc2ccc3c(c2)C(=O)N([C@H](C)CO)C[C@H](C)[C@H](CN(C)Cc2ccccc2)OCCCC[C@@H](C)O3)cc1	26*	x	x	26	7	-2
COc1ccc(CC(=O)Nc2ccc(-c3csc(C)n3)cc2)cc1	x	0	-2	x	x	x
COc1ccccc1C(CNc1ncnc2sc(C)c(C)c12)N(C)C (centres undefined)	46*	-2	-5	-23	-1	-1
COC(=O)Cn1c2ccccc2c(=O)n1C(C)C	21*	x	x	-8	x	1
O=C(NNc1cc(N2CCCC2)nc(N2CCCC2)n1)c1ccc([N+](=O)[O-])cc1	3	-2	30*	-2	-1	1
CCC(=O)N1C[C@@H](O)COC[C@H]2O[C@H](CC(=O)NCc3cc(F)cc(F)c3)CC[C@@H]21	1	x	x	x	x	x
Cc1noc(C)c1S(=O)(=O)Nc1ccc2c(c1)C(=O)N([C@H](C)CO)C[C@@H](C)[C@@H](CN(C)Cc1ccc(C(=O)O)cc1)OCCCC[C@@H](C)O2	38*	x	x	-1	-12	-6
O=C(CN1C(=O)c2ccccc2C1=O)Nc1ccccc1C(=O)NC1CCCCCC1	x	0	-1	-2	10	0
COc1ccc(S(=O)(=O)N(C)C[C@H]2OCCCC[C@H](C)Oc3ccc(NS(=O)(=O)c4ccc(Cl)cc4)cc3C(=O)N([C@H](C)CO)C[C@H]2C)cc1	21*	x	x	13	22*	3
COc1ccc(NC(=O)N(C)C[C@H]2OCCCC[C@@H](C)Oc3ccc(NS(=O)(=O)c4ccc(Cl)cc4)cc3C(=O)N([C@H](C)CO)C[C@H]2C)cc1	8	x	x	2	4	-4
CC(=O)c1ccc(S(=O)(=O)Nc2ccc(Cl)c(S(=O)(=O)N3CCCC3)c2)cc1	6	0	63*	-4	2	0
O=C1c2ccccc2/C(=C\c2ccc(Br)s2)N1c1ccccc1	-4	-2	-2	-22	2	-4

From PubChem
